From ChEMBL document CHEMBL4219164, “Design, synthesis and biological evaluation of novel 3-substituted pyrazolopyrimidine derivatives as potent Bruton's tyrosine kinase (BTK) inhibitors” (Bioorg Med Chem, 2018)

Columns and labels:
Raji = assay: Antiproliferative activity against human Raji cells after 48 hrs by CCK8-based assay; assay type: functional, cell-based
Outline: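 CCK-8 viability readout. Cells were seeded at 2000–3000 per well and held 24 h at 37 °C in 5% CO2, then exposed to compound at five concentrations within 1.25–40 μM, each in triplicate. CCK-8 was added for a further 1–4 h and absorbance read at 450 nm, with cell number set to give 0.5–1.2. IC50 was taken as the mean of at least three experiments.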

[1] = biological target: Tyrosine-protein kinase BTK (Homo sapiens, UniProt Q06187); assay: Inhibition of full length human N-terminal GST-tagged BTK (2 to 659 residues) expressed in baculovirus expression system using biotinylated substrate after 50 mins by HTRF assay
Tyrosine-protein kinase BTK, sequence (Q06187 whole entry, the tested form may be a part): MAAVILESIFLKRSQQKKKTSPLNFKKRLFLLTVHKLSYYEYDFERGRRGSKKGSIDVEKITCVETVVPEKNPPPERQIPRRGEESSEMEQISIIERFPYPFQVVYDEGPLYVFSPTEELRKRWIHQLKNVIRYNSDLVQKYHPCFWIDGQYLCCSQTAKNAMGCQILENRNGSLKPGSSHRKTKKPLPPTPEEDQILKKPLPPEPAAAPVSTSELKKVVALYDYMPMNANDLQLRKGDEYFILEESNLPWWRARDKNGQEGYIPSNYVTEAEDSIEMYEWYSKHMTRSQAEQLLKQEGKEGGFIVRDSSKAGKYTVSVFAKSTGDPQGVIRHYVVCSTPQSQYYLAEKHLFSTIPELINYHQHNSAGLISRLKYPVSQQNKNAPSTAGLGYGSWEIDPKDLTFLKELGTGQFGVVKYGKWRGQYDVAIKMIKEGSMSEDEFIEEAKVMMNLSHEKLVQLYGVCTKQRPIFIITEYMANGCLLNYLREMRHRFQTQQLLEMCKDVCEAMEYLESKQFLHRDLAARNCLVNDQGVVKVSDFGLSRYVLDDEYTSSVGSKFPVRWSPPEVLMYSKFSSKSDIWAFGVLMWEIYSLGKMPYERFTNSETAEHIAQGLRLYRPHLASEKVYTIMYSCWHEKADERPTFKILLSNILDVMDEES

Ramos = assay: Antiproliferative activity against human Ramos cells after 48 hrs by CCK8-based assay; assay type: functional, cell-based

Row | IC50 (Raji) [nM] | IC50 [1] [nM] | IC50 (Ramos) [nM] | Structure (SMILES)
1 | 1800 | 7.95 | 8910 | C=CC(=O)N1CCC[C@@H](n2nc(C#CCOc3ccccc3)c3c(N)ncnc32)C1
2 |  | 39.8 |  | C=CC(=O)N1CCC[C@@H](n2nc(C#CCCOc3ccccc3)c3c(N)ncnc32)C1
3 |  | 89.6 |  | C=CC(=O)N1CCC[C@@H](n2nc(C#CCOc3ccc(OC)cc3)c3c(N)ncnc32)C1
4 |  | 26.9 |  | C=CC(=O)N1CCC[C@@H](n2nc(C#CCOc3ccc(C)cc3)c3c(N)ncnc32)C1
5 |  | 11.3 |  | C=CC(=O)N1CCC[C@@H](n2nc(/C=C/COc3ccccc3)c3c(N)ncnc32)C1
6 | 2720 | 11 | 37200 | C=CC(=O)N1CCC[C@@H](n2nc(C#CCSc3ccccc3)c3c(N)ncnc32)C1
7 |  | 49.2 |  | C=CC(=O)N1CCC[C@@H](n2nc(C#CCOc3ccccc3C)c3c(N)ncnc32)C1
8 |  | 102 |  | C=CC(=O)N1CCC[C@@H](n2nc(C#CCc3ccccc3)c3c(N)ncnc32)C1
9 | > 40000 | 23.2 | 14600 | C=CC(=O)N1CCC[C@@H](n2nc(/C=C\COc3ccccc3)c3c(N)ncnc32)C1
10 | 1620 | 15.9 | > 40000 | C=CC(=O)N1CCC[C@@H](n2nc(C#CCCc3ccccc3)c3c(N)ncnc32)C1
11 |  | 22.2 |  | C=CC(=O)N1CCC[C@@H](n2nc(CCCOc3ccccc3)c3c(N)ncnc32)C1
12 |  | 45.4 |  | C=CC(=O)N1CCC[C@@H](n2nc(C#CCOc3cccc(C(C)C)c3)c3c(N)ncnc32)C1
13 |  | 38.2 |  | C=CC(=O)N1CCC[C@@H](n2nc(C#CCOc3ccccc3OC)c3c(N)ncnc32)C1
14 | 1690 | 9.84 | > 40000 | C=CC(=O)N1CCC[C@@H](n2nc(C#CCOc3cccc(OC)c3)c3c(N)ncnc32)C1
15 | > 40000 | 18.1 | 18200 | C=CC(=O)N1CCC[C@@H](n2nc(C#CCNc3ccccc3)c3c(N)ncnc32)C1
16 |  | 209 |  | C=CC(=O)N1CCC[C@@H](n2nc(C#CCOc3cccc(C(F)(F)F)c3)c3c(N)ncnc32)C1
17 |  | 20.8 |  | C=CC(=O)N1CCC[C@@H](n2nc(C#CCOc3cccc(C)c3)c3c(N)ncnc32)C1
18 | 2280 | 18.1 | > 40000 | C=CC(=O)N1CCC[C@@H](n2nc(C#CCOc3cccc(Cl)c3)c3c(N)ncnc32)C1

Row | Structure (SMILES) | IC50 (Raji) [nM] | IC50 [1] [nM] | IC50 (Ramos) [nM]
19 | C=CC(=O)N1CCC[C@@H](n2nc(-c3ccc(Oc4ccccc4)cc3)c3c(N)ncnc32)C1 [IBRUTINIB] | 1490 |  | 
